MC4R antagonist = MC4R antagonists of cAMP signaling, primary screen, cell-based, TR-FRET, antagonist arm of biased-ligand search. Melanocortin receptor 4 (Homo sapiens), P32245. MC4R-expressing cells, MTII-stimulated cAMP, LANCE TR-FRET. inhibition, % at 6.5 µM. 360,000 tested, 0.48% active. AID 540295, 2011;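 active = inhibition above its plate's cutoff, the mean of tested wells on that plate plus 3 SD, cut at about 29% in these data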
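system = U2OS cells with stable human MC4R expression | also added = Melanotan II challenge after compound preincubation | dosing = one concentration, 6.5 µM nominal | incubation = compound 30 min, challenge 1 h, detection 1 h | measured by = TR-FRET with Eu-cAMP and labeled anti-cAMP, 671 nm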
MC4R barr agon = MC4R agonists recruiting beta-arrestin, primary screen, cell-based, luminescence, agonist arm of biased-ligand search; activation, % at 8.9 µM; U2OS MC4R beta-arrestin complementation; percent of melanotan II response, DMSO zero; AID 540308, 2011; 360,000 tested, 0.98% active;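 active = activation above a per-plate cutoff, the mean activation of sample wells on that plate plus 3 SD, cut at about 8% in these data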
ATG4B inhibitor = ATG4B protease inhibitors, primary screen, biochemical, fluorescence, uHTS. 340,000 tested, 0.51% active. Cysteine protease ATG4B (Homo sapiens), Q9Y4P1. ATG4B cleavage of LC3-PLA2, NBD-HPC fluorescence, 1 h. inhibition, % at 8.33 µM. AID 504462, 2011; in the data active = inhibition above about 40%
Target sequence (Q9Y4P1 whole entry, looked up): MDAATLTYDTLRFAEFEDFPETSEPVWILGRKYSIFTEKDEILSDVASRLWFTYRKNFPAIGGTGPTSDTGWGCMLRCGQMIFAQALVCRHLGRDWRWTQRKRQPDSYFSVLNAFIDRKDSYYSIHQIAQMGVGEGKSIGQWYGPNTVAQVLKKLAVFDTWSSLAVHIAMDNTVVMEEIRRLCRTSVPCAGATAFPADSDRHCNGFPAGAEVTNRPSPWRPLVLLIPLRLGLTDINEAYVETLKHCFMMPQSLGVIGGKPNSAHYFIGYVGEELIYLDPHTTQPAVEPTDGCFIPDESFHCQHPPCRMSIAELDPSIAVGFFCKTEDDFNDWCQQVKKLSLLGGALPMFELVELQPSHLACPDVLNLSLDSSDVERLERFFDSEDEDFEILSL
SMARCA2 act = SMARCA2 (BRM) function activators, primary screen, cell-based, luminescence, high throughput; MG213 cells, MMTV-luciferase reporter, dexamethasone, overnight; AID 652017, 2013; 370,000 tested, 1% active; activation, % at 9.1 µM; in the data active = activation above about 7.8%
MPTP block = mitochondrial permeability transition pore inhibitors, primary screen, biochemical, isolated mouse mitochondria, absorbance. Ca2+ swelling absorbance, 30 min. inhibition, % at 10 µM. AID 602449, 2012. 360,000 tested, 1.4% active;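 active = inhibition of 50% or more, scaled per plate between neutral and stimulator controls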
MC4R barr conf = MC4R beta-arrestin agonists, retest, confirmation, cell-based, luminescence, U2OS. 2,400 tested, 31% active. shares compounds with MC4R barr agon. activation, % at 8.9 µM. AID 602192, 2012. U2OS MC4R beta-arrestin recruitment; scaled DMSO 0%, Melanotan II 100%;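 active = mean activation across replicates above the hit cutoff set in the earlier primary screen, cut at about 8% in these data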
MOR-DOR barr ag = agonists of MOR-DOR heterodimerization, counter-screen for MC4R biased agonist project, cell-based, luminescence. U2OS PathHunter beta-arrestin, beta-gal luminescence; percent of deltorphin B response, DMSO zero. shares compounds with MC4R barr agon. activation, % at 9.2 µM. 2,400 tested, 5.8% active;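 active = mean activation across replicates exceeds the hit threshold derived in the earlier primary screen, cut at about 18% in these data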
A number is an active result. This is a sample that favours compounds with a hit; in the whole collection about 4.1% have one here.

Results for Nc1c2nc(-c3ccccc3)[nH]c(=O)c2nc(=O)n1-c1ccccc1 ?
MC4R antagonist: inactive; MC4R barr agon: 15; ATG4B inhibitor: inactive; SMARCA2 act: inactive; MPTP block: inactive; MC4R barr conf: inactive; MOR-DOR barr ag: inactive

How did CN(C)C(=O)c1cccc(-c2cnc3c(NC=O)cc(-c4cc(F)c(F)c(F)c4)cn23)c1 do in these assays?
MC4R antagonist: inactive; MC4R barr agon: inactive; SMARCA2 act: inactive; MPTP block: inactive

Results for Cc1ccc2cc(/C=N/NC(=O)[C@H]3C[C@@H]3c3ccccc3)c(Cl)nc2c1 ?
MC4R antagonist: inactive; MC4R barr agon: 24; ATG4B inhibitor: inactive; SMARCA2 act: inactive; MPTP block: inactive; MC4R barr conf: inactive; MOR-DOR barr ag: inactive

How did Cc1ccc(Cn2ccc(NC(=O)c3cc(-c4ccccc4)on3)n2)cc1 do in these assays?
MC4R antagonist: inactive; MC4R barr agon: 11; ATG4B inhibitor: inactive; SMARCA2 act: inactive; MPTP block: inactive; MC4R barr conf: inactive; MOR-DOR barr ag: inactive

How did COc1ccc(N2C[C@@]3(O)CC[C@@H](O)[C@@H](OC)[C@@H]3[C@@](C)(O)[C@@H]2CC=C(C)C)cc1 do in these assays?
SMARCA2 act: inactive

How did S=c1[nH]nc(-c2ccccc2Cl)n1/N=C/C=C/c1ccco1 do in these assays?
MC4R antagonist: inactive; MC4R barr agon: inactive; ATG4B inhibitor: inactive; SMARCA2 act: inactive; MPTP block: inactive

Results for O=c1c(Br)c(N2CCCC2)cnn1-c1ccccc1 ?
MC4R antagonist: inactive; MC4R barr agon: inactive; ATG4B inhibitor: inactive; SMARCA2 act: inactive; MPTP block: inactive

What do the screens show for `CC(C)(C)c1ccc(-c2cn(C[C@H](Cc3ccccc3)n3c(=O)c4ccccc4n3Cc3ccno3)nn2)cc1`?
SMARCA2 act: inactive

How did COc1ccc(C(=O)COC(=O)c2cc(=O)[nH]c3ccccc23)c(OC)c1 do in these assays?
MC4R antagonist: inactive; MC4R barr agon: 12; ATG4B inhibitor: inactive; SMARCA2 act: inactive; MPTP block: inactive; MC4R barr conf: inactive; MOR-DOR barr ag: inactive

Results for CCCC(=O)OC[C@H]1CN([C@H](C)c2ccccc2)S(=O)(=O)c2c(F)cccc2O1 ?
SMARCA2 act: inactive

What do the screens show for `COCC(C)NC(=O)c1cc2cccc([N+](=O)[O-])c2[nH]1` (stereo not given)?
MC4R antagonist: inactive; MC4R barr agon: inactive; ATG4B inhibitor: inactive; SMARCA2 act: inactive; MPTP block: inactive

What do the screens show for `COc1ccc(C(=O)N2CCN(Cc3ccccc3[N+](=O)[O-])CC2)cc1`?
MC4R antagonist: inactive; MC4R barr agon: inactive; ATG4B inhibitor: inactive; SMARCA2 act: inactive; MPTP block: inactive

How did CCc1ccc(OCC(O)CN2CCN(c3ccccc3)CC2)cc1 (stereo not given) do in these assays?
MC4R antagonist: inactive; MC4R barr agon: 11; ATG4B inhibitor: inactive; SMARCA2 act: inactive; MPTP block: inactive; MC4R barr conf: inactive; MOR-DOR barr ag: inactive

How did O=C(CCCCCNc1nc(=S)[nH]c2ccccc12)NCCc1ccc(Cl)cc1 do in these assays?
MC4R antagonist: inactive; MC4R barr agon: 12; ATG4B inhibitor: inactive; SMARCA2 act: inactive; MPTP block: inactive; MC4R barr conf: 11; MOR-DOR barr ag: inactive

How did CCOC(=O)N/N=C/c1cn(CCCOc2ccccc2)c2ccccc12 do in these assays?
MC4R antagonist: inactive; MC4R barr agon: inactive; ATG4B inhibitor: inactive; SMARCA2 act: inactive; MPTP block: inactive

What do the screens show for `CCC(=O)N1CCN(c2ccc(NC(=O)c3ccc4ccccc4c3)cc2)CC1`?
MC4R antagonist: inactive; MC4R barr agon: 17; ATG4B inhibitor: inactive; SMARCA2 act: inactive; MPTP block: inactive; MC4R barr conf: inactive; MOR-DOR barr ag: inactive

Screening data: PubChem BioAssay, several laboratories
